# Experimental data of several laboratories.
# Compare with care: the assays were run in different laboratories.
# CYP2E1: Cytochrome P450 2E1 (CYP2E1, Homo sapiens, UniProt P05181)
SMILES,tested on,assay,system,setting,measurement,result
O=C(CN1C(=O)Cc2c([nH]c3ccc(Br)cc23)-c2ccc(Cl)cc21)N1CCCC1,J774,"cell growth or viability, WST-1",,24 h,CC50,≤ 100 µM
CN(C(=O)n1cnc(-c2ccc[n+]([O-])c2)c1)C1CCCCC1,,,"male cynomolgus monkey, plasma","oral, 0.1 mg/kg",Cmax,37.1 ng/mL
Nn1nnc2ccccc21,CYP2E1,"enzyme activity, inhibitor, HPLC",,,IC50,37.7 µM
CCN(CC)C(=O)CN1C(=O)Cc2c([nH]c3ccc(Br)cc23)-c2ccc(Cl)cc21,J774,"cell growth or viability, WST-1",,24 h,CC50,≥ 100 µM
Nc1nc(O)c2ncn(COC(CO)CO)c2n1,HFF,"cell growth or viability, ATP luminescence",,,CC50,> 150 µM
Nc1ccc(C=Cc2ccc([125I])cc2)cc1,,,"Swiss mouse, brain","intravenous, 5 µCi, 2 min",tracer uptake,2.29 %ID/g
CCN(CC)C(=S)S,CYP2E1,"enzyme activity, inhibitor","human, liver microsomes",50 µM,inhibition,75%
Cc1csc2c(=O)n(O)c(=O)[nH]c12,HFF,"cell growth or viability, MTS",,"10 µM, 7 days",viability,122%
O=C(CN1C(=O)Cc2c([nH]c3ccc(Br)cc23)-c2ccc(Cl)cc21)N1CCNCC1,J774,"cell growth or viability, WST-1",,24 h,CC50,≤ 10 µM
O=c1[nH]c2sc3c(c2c(=O)n1O)CCNC3,HFF,"cell growth or viability, MTS",,"10 µM, 7 days",viability,107%
O=C(CN1C(=O)Cc2c([nH]c3ccc(Br)cc23)-c2ccc(Cl)cc21)N1CCOCC1,J774,"cell growth or viability, WST-1",,24 h,CC50,≤ 10 µM
O=c1[nH]c2scc(-c3ccccc3)c2c(=O)n1O,HFF,"cell growth or viability, MTS",,"10 µM, 7 days",viability,90%
O=C(CCCCCCC(=O)Nc1ccc(CC[18F])cc1)NO,,,"male nude mouse, stomach","intravenous, 1 h, tumour-bearing",tracer uptake,1.5 %ID/g
Cc1c(C(=O)O)sc2[nH]c(=O)n(O)c(=O)c12,HFF,"cell growth or viability, MTS",,"10 µM, 7 days",viability,94%
Cn1ccc(COc2cnc(C(N)=O)cc2-c2ccc(O[11CH3])cc2F)n1,,,"male mouse, lung","intravenous, 2.5 MBq, 5 min",tracer uptake,2.61 %ID/g
O=c1[nH]c2sc(-c3ccc(F)cc3)cc2c(=O)n1O,HFF,"cell growth or viability, MTS",,"10 µM, 7 days",viability,112%
CC1COc2ccccc2N1C(=O)C(Cl)Cl (centres unmarked),,metabolic stability,"male monkey, liver microsomes","5 µM, pH 7.4",microsomal CLint,900 µL/min/mg
